Reference: ChEMBL document CHEMBL2413031, “Synthesis and tubulin-binding properties of non-symmetrical click C5-curcuminoids” (Bioorg Med Chem, 2013)
Activity calls are given as the source filed them. The rule behind the calls is not given here.

Columns and labels:
MeWo [1] = assay: Cytotoxicity against human MeWo cells assessed as cell viability at 10 uM after 48 hrs by MTT assay relative to vehicle-treated control; assay type: functional; settings: read-out: Activity
Method in brief: (§1)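 MeWo melanoma cells (DMEM, 10% FBS, 2 mM L-glutamine, penicillin/streptomycin 100 µg/mL) grown 48 h with or without compound. Washed twice in Locke's solution (HEPES pH 7.6), then MTT 250 µg/mL for 90 min. Screening at 10 µM fixed concentration against untreated control. Concentration–response: mean + S.D. of 8–16 replicates from 4 separate experiments.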

Tubulin (Homo sapiens) [2] = target: T1, Tubulin (Homo sapiens) (UniProt P68371+Q9H4B7+P0DPH7+P68366+Q13509+Q71U36+P04350+Q3ZCM7+P07437+P68363+Q9BQE3+Q6PEY2+Q13885+Q9BVA1+Q9BUF5); assay: Inhibition of alpha-tubulin polymerization in human MeWo cells at 3 X IC50 after 16 hrs by Western blot analysis in presence of paclitaxel; assay type: cell-based
Method in brief: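 MeWo cells in flasks, treated 16 h at 3× IC50 or left untreated. Trypsinised and lysed 10 min at RT in hypotonic buffer (20 mM Tris-HCl pH 6.8, 1 mM MgCl2, 2 mM EGTA, 0.5% NP-40, protease inhibitors) containing paclitaxel. Equal protein centrifuged 13000 rpm, 15 min. Pellet (polymerized) and supernatant (free) α-tubulin compared by SDS-PAGE/western blot, chemiluminescence. Three experiments; CA-4 positive control.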

Tubulin (Homo sapiens) [3] = target: T1, Tubulin (Homo sapiens); assay: Inhibition of alpha-tubulin polymerization in human MeWo cells at 3 X IC50 after 16 hrs by immunofluorescence microscopic analysis; assay type: cell-based
Method in brief: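 MeWo cells on glass coverslips, drug-treated at 3× IC50, 16 h per the legend (24 h in methods). Stained with anti-tubulin (1:1000, 20 min RT), Alexa 488 secondary and nuclear dye, imaged at 63× oil. Representative of three experiments.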

MeWo [4] = assay: Antitubulinic activity in human MeWo cells assessed as blockade in G2/M phase at 3 X IC50 after 16 hrs by propidium iodide staining-based FACS analysis; assay type: functional, cell-based
Method in brief: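 MeWo cells (DMEM, 10% FBS, 2 mM L-glutamine, pen/strep) exposed 16 h to vehicle or compound. Washed once in PBS, then fixed in ice-cold 30:70 PBS/EtOH and held at −20 °C before DNA-content flow cytometry. Histograms shown are representative of three separate experiments.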

[5] = Cytotoxicity against human SH-SY5Y cells assessed as cell viability after 48 hrs by MTT assay; assay type: functional, cell-based
Method in brief: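 SH-SY5Y neuroblastoma cells in 50% DMEM/50% F-12 with 10% FBS, treated 48 h across a concentration range. Viability by MTT: cells washed twice in Locke's solution (pH 7.6), then 90 min with MTT 250 µg/mL. Mean + S.D. of 8–16 replicates from 4 separate experiments.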

MeWo [6] = assay: Cytotoxicity against human MeWo cells assessed as cell viability after 48 hrs by MTT assay; assay type: functional, cell-based; method in brief: as §1

| SMILES | viability at 10 µM (MeWo [1]) [%] | further results |
| --- | --- | --- |
| COc1cc(/C=C/C(O)=C/C(=O)c2ccccc2)cc(OC)c1OC | 93 | – |
| COc1cc(/C=C/c2cc(-c3ccccc3)[nH]n2)cc(OC)c1OC | 89 | – |
| O=C(/C=C(O)/C=C/c1ccc(O)cc1)c1ccccc1 | 90 | – |
| COc1cc(/C=C/C(O)=C/C(=O)c2ccc(O)cc2)cc(OC)c1 | 90 | – |
| COc1ccc(/C=C/c2cc(-c3ccc(O)c(OC)c3)[nH]n2)cc1 | 92 | – |
| COc1cc(/C=C/c2cc(-c3ccccc3)[nH]n2)cc(OC)c1 | 90 | – |
| COc1cc(/C=C/c2cc(-c3ccc(O)c(OC)c3)[nH]n2)ccc1O | 36 | inhibition (Tubulin (Homo sapiens) [2]): Active; inhibition (Tubulin (Homo sapiens) [3]): Active; Activity (MeWo [4]): Active; IC50 [5]: 4 µM; IC50 (MeWo [6]): 3.7 µM |
| COc1ccc(/C=C/C(O)=C/C(=O)c2ccccc2)cc1 | 90 | – |
| COc1cc(/C=C/C(O)=C/C(=O)c2ccccc2)ccc1O | 90 | – |
| COc1cc(/C=C/c2cc(-c3ccc(O)c(OC)c3)[nH]n2)cc(OC)c1 | 43 | inhibition (Tubulin (Homo sapiens) [2]): Active; inhibition (Tubulin (Homo sapiens) [3]): Active; Activity (MeWo [4]): Active; IC50 [5]: 11.8 µM; IC50 (MeWo [6]): 4.8 µM |
| COc1cc(/C=C/C(O)=C/C(=O)c2ccc(O)cc2)cc(OC)c1OC | 85 | – |
| COc1cc(/C=C/C(O)=C/C(=O)c2ccccc2)cc(OC)c1 | 92 | – |
| COc1cc(-c2cc(/C=C/c3cc(OC)c(OC)c(OC)c3)n[nH]2)ccc1O | 75 | – |
| COc1cc(/C=C/c2cc(-c3ccccc3)[nH]n2)ccc1O | 51 | – |
| COc1cc(C(=O)/C=C(O)/C=C/c2ccc(O)cc2)ccc1O | 98 | – |
| COc1cccc(/C=C/c2cc(-c3ccc(O)c(OC)c3)[nH]n2)c1 | 27 | inhibition (Tubulin (Homo sapiens) [2]): Active; inhibition (Tubulin (Homo sapiens) [3]): Active; Activity (MeWo [4]): Active; IC50 [5]: 10.6 µM; IC50 (MeWo [6]): 3.6 µM |

| SMILES | viability at 10 µM (MeWo [1]) [%] | further results |
| --- | --- | --- |
| COc1cc(/C=C/C(=O)CC(=O)/C=C/c2ccc(O)c(OC)c2)ccc1O [CURCUMIN] | 90 | inhibition (Tubulin (Homo sapiens) [2]): Active; inhibition (Tubulin (Homo sapiens) [3]): Active; Activity (MeWo [4]): Active; IC50 [5]: 11.4 µM; IC50 (MeWo [6]): 35.5 µM |
| COc1cc(/C=C/C(O)=C/C(=O)c2ccc(O)cc2)ccc1O | 89 | – |
| COc1ccc(/C=C/c2cc(-c3ccc(O)cc3)[nH]n2)cc1 | 81 | – |
| COc1cc(C(=O)/C=C(O)/C=C/c2cc(OC)c(OC)c(OC)c2)ccc1O | 89 | – |
| COc1ccc(/C=C/C(O)=C/C(=O)c2ccc(O)cc2)cc1 | 93 | – |
| COc1cc(/C=C/c2cc(-c3ccc(O)cc3)[nH]n2)cc(OC)c1 | 38 | inhibition (Tubulin (Homo sapiens) [2]): Active; inhibition (Tubulin (Homo sapiens) [3]): Active; Activity (MeWo [4]): Active; IC50 [5]: 10.6 µM; IC50 (MeWo [6]): 5.7 µM |
| Oc1ccc(/C=C/c2cc(-c3ccc(O)cc3)[nH]n2)cc1 | 87 | – |
| COc1cc(/C=C/C(O)=C/C(=O)c2ccc(O)c(OC)c2)ccc1O | 97 | – |
| COc1cc(-c2cc(/C=C/c3ccc(O)cc3)n[nH]2)ccc1O | 95 | – |
| COc1cc(/C=C/C(O)=C/C(=O)c2ccc(O)c(OC)c2)cc(OC)c1 | 88 | – |
| COc1ccc(/C=C/c2cc(-c3ccccc3)[nH]n2)cc1 | 92 | – |
| O=C(/C=C(O)/C=C/c1ccc(O)cc1)c1ccc(O)cc1 | 77 | – |
| COc1cc(/C=C/c2cc(-c3ccc(O)cc3)[nH]n2)ccc1O | 69 | – |
| Oc1ccc(/C=C/c2cc(-c3ccccc3)[nH]n2)cc1 | 98 | – |
| COc1ccc(/C=C/C(O)=C/C(=O)c2ccc(O)c(OC)c2)cc1 | 84 | – |
| COc1cc(/C=C/c2cc(-c3ccc(O)cc3)[nH]n2)cc(OC)c1OC | 85 | – |
